High-throughput results from PubChem.
ARFGAP1 inh = inhibitors of rat ARFGAP1; Q62848; Arfgap1-stimulated ARF1 GTP hydrolysis, GDP FP detection; inhibition, % at 16.5 µM; 360,000 compounds, 0.26% hits;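 active = inhibition above a per-plate limit, mean inhibition of low control wells plus 3 SD, cut at about 25% in these data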;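 note: 0% = DMSO wells with enzyme and 100% = wells lacking Arfgap1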
Target sequence (Q62848 1-136 limits assumed): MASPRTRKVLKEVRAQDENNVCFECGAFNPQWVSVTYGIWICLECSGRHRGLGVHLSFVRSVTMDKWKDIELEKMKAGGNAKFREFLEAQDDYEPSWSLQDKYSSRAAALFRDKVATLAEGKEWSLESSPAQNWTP
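system = rat Arfgap1 catalytic domain, aa 1-136 | technique = FP, GDP Alexa 633 tracer displaced from anti-GDP antibody, 620/688 nm | compound = one concentration, 16.5 µM, DMSO 1.26% | medium = HEPES-based buffer, pH 7.5 | timing = compound-enzyme preincubation 20 min, reaction 120 min, detection 60 min, 25 °C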
ASAP1 GAP inh = ASAP1 ArfGAP inhibition; Q9ULH1; ASAP1-stimulated ARF1 GTP hydrolysis, GDP FP detection; inhibition, % at 16.5 µM; 360,000 compounds, 0.19% hits; in the data active = inhibition above about 25%;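 note: 0% = vehicle with enzyme and substrate and 100% = no enzyme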
pPAFAH FP inh = pPAFAH (human) enzyme inhibition. Q13093. recombinant pPAFAH, FP-rhodamine probe fluorescence polarization. inhibition, % at 3.39 µM. 330,000 compounds, 1.5% hits. AID 463082;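 active = inhibition above the mean inhibition across the screen plus 3 SD, cut at about 25% in these data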;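 note: inhibitors block binding of the rhodamine activity-based probe so polarization drops; 0% = enzyme with DMSO and 100% = wells lacking pPAFAH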
PAFAH1B3 FP inh = blocks human PAF acetylhydrolase 1B catalytic subunit 3 | recombinant PAFAH1B3, FP-rhodamine probe, fluorescence polarization | inhibition, % at 3.39 µM | 340,000 compounds, 0.28% hits;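 active = inhibition above the screen-wide average of all tested compounds plus 3 SD, cut at about 25% in these data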;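 note: 0% = enzyme with DMSO only and 100% = wells lacking PAFAH1B3 protein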
PAFAH1B2 FP inh = inhibitors of human PAFAH1B2. recombinant PAFAH1B2, FP-rhodamine activity probe, fluorescence polarization. inhibition, % at 3.39 µM. 340,000 compounds, 1.2% hits;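 active = inhibition above the mean of all tested compounds plus 3 SD, cut at about 24% in these data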;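 note: 0% = enzyme with DMSO and 100% = wells lacking PAFAH1B2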
PAFAH2 FP inh = PAFAH2 (human) inhibition. Q99487. recombinant PAFAH2, FP-rhodamine activity probe, fluorescence polarization. inhibition, % at 3.39 µM. 340,000 compounds, 0.99% hits. AID 492956;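 active = inhibition above the mean over all tested compounds plus 3 SD, cut at about 30% in these data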;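 note: inhibitors block probe labeling of enzyme so polarization drops; 0% = enzyme with DMSO and 100% = wells lacking PAFAH2 protein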
ASAP1 GAP conf = ASAP1 inhibition confirmed | shares compounds with ASAP1 GAP inh | ASAP1-stimulated Arf1 GTPase, GDP fluorescence polarization | inhibition, % at 16.5 µM | 620 compounds, 37% hits | AID 624431;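 active = mean inhibition over triplicates exceeds the hit threshold derived for the earlier primary screening run, cut at about 25% in these data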
ARFGAP1 confirm = confirmation of rat ARFGAP1 inhibitors; shares compounds with ARFGAP1 inh; ARFGAP1-stimulated ARF1 GTP hydrolysis, GDP tracer FP; inhibition, % at 16.5 µM; 890 compounds, 30% hits; AID 651608;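 active = average inhibition over triplicates above the hit cutoff set in the earlier primary screen, cut at about 25% in these data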;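 note: 0% = Arfgap1 plus ARF1-GTP with DMSO and 100% = wells lacking Arfgap1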
Target sequence (Q62848 whole entry, looked up): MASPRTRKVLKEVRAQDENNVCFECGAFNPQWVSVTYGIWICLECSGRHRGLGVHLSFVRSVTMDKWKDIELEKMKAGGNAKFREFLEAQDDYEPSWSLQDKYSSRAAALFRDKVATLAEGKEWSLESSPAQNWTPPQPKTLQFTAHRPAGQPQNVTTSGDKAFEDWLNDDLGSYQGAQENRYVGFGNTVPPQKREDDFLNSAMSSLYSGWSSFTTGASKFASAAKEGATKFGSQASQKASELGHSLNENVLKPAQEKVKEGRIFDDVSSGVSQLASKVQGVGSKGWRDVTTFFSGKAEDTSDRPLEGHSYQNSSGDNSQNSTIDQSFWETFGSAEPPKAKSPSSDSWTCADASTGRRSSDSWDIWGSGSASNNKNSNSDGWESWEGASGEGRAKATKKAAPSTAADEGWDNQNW
Active calls of the source: *; . = no result shown. The list is not random: actives were taken first. Their share in the collection is about 2.8%.

SMILES	ARFGAP1 inh	ASAP1 GAP inh	pPAFAH FP inh	PAFAH1B3 FP inh	PAFAH1B2 FP inh	PAFAH2 FP inh	ASAP1 GAP conf	ARFGAP1 confirm
COc1ccc(C(=O)NC(=S)Nc2ccc3oc(=O)ccc3c2)cc1	13.8	59.0*	-3.7	3.6	-5.0	-0.6	78.5*	.
COc1ccc([N+](=O)[O-])cc1NC(=O)c1ccc(Br)s1	36.1*	38.0*	-10.3	-10.2	-4.5	-5.7	53.7*	67.8*
CCc1ccc(C2CC(c3ccc(F)cc3)Nc3nc(N)nn32)cc1 (centres undefined)	-3.4	-2.1	-0.7	6.8	5.5	-4.9	.	.
C[C@H]1CN([C@@H](C)CO)C(=O)CCCn2nncc2CO[C@H]1CN(C)S(=O)(=O)c1ccccc1F	-6.7	-2.2	.	.	.	.	.	.
Fc1ccc(Nc2cncc(-c3ccsc3)c2)cc1Cl	28.5*	39.1*	.	.	.	.	13.6	5.0
CCCCN(CC)CCCNC(=O)c1cc2c(-c3ccc(OC)c(OC)c3)nn(C)c2s1	26.5*	34.2*	2.1	6.0	-0.1	-5.4	72.4*	74.1*
COc1ccc(CNC(=O)COC(=O)C2CC3C=CC2C3)cc1 (centres undefined)	4.2	14.2	2.8	0.0	1.6	2.4	.	.
COc1ccc(/C=N\NC(=O)c2cc3c(ccc4ccccc43)o2)cc1O	27.9*	72.5*	.	18.6	13.3	-18.5	95.7*	75.9*
CCOc1ccc(C(=O)Nc2cc(-c3nc4ccccc4[nH]3)ccc2Cl)cc1[N+](=O)[O-]	109.4*	68.5*	-13.7	-16.5	-11.3	-24.1	123.2*	151.3*
CC[n+]1ccc(/C=C/c2ccc(N(C)C)cc2)c2ccccc21	37.4*	43.4*	.	-2.0	-4.7	-14.1	52.6*	50.4*
COc1ccc(-n2nnnc2SCC(=O)c2ccc3c(c2)OCCO3)c(OC)c1	59.1*	52.7*	6.7	5.2	2.2	6.1	50.6*	134.9*
COc1ccc(-c2cc(NC=O)c3ncc(-c4ccc(C(C)=O)cc4)n3c2)cc1OC	27.6*	44.7*	.	.	.	.	60.9*	50.0*
COc1ccc(-c2c(C(=O)c3ccccc3)[nH]c(N)c2C(=O)NCCc2c[nH]c3ccccc23)cc1	7.7	-6.4	.	.	.	.	.	.
CCOc1cccc(N(C(=O)CNC(=O)c2ccco2)C(C(=O)NCC2CCCO2)c2ccccc2)c1 (centres undefined)	3.9	25.2*	-4.7	-5.2	-1.2	3.8	0.9	.
O=C(Nc1ccc(-c2nc3ccc(NC(=O)c4cccs4)cc3[nH]2)cc1)c1cccs1	73.0*	36.5*	15.3	17.5	0.6	7.8	73.6*	123.7*
Cc1ccc(NC(=O)CNC(c2ccccc2)c2ccccc2)c(F)c1	-9.6	7.3	-1.1	-10.0	1.9	5.2	.	.
O=c1cc(-c2ccccc2)[nH]n1-c1ccccc1	7.0	5.0	.	11.7	4.2	2.7	.	.
O=C(COC(=O)CCc1ccc(S(=O)(=O)N2CCOCC2)cc1)Nc1ccccc1[N+](=O)[O-]	7.9	2.0	11.4	11.8	8.1	6.2	.	.
COc1ccccc1C=NNC(=O)NN=Cc1ccccc1OC	57.5*	29.9*	.	7.3	1.5	-9.4	52.5*	67.5*
O=C(N/N=C/c1ccc(Cl)c([N+](=O)[O-])c1)c1ccc2c(c1)OCCO2	65.5*	82.5*	.	-16.6	-8.6	1.6	103.7*	99.2*
O=C(Nc1cccc(-c2cn3ccccc3n2)c1)c1cc2ccccc2oc1=O	47.0*	35.6*	1.4	4.1	1.4	12.1	62.1*	72.3*
CCc1ccc(NC(=O)C2CCN(S(=O)(=O)c3cccs3)CC2)cc1	3.2	-6.4	-6.8	-3.5	1.3	26.3	.	.
CCc1nc2c(OCCOC)cccn2c1N(C)C(=O)c1ccc(C)cc1	9.7	1.6	.	.	.	.	.	.
O=S(=O)(Oc1ccc(Cl)cc1)c1cccc2cccnc12	2.0	-2.8	-1.7	.	.	.	.	.
Cc1ccc(NC(=O)CSc2ccc(-c3ccc(-n4cccn4)cc3)nn2)c(C)c1	-6.8	-8.3	-2.1	-5.2	2.5	-8.7	.	.
SMILES	ARFGAP1 inh	ASAP1 GAP inh	pPAFAH FP inh	PAFAH1B3 FP inh	PAFAH1B2 FP inh	PAFAH2 FP inh	ASAP1 GAP conf	ARFGAP1 confirm
CCOC(=O)c1c(C)c2c(=O)[nH]cnc2n1-c1ccccc1	-2.3	-3.8	3.7	8.0	3.4	-3.7	.	.
COC(=O)c1ccc(NC(=O)c2cn(-c3ccccc3)nc2-c2ccncc2)cc1	29.5*	30.7*	-5.7	-2.1	0.3	-6.2	51.0*	61.2*
Cc1ccc2nc(SCC(=O)N3CCC(C)CC3)nc(=O)n2c1	62.0*	36.8*	0.4	5.3	2.1	3.8	42.9*	69.2*
CCN(C(=O)COC(=O)/C=C/c1ccccc1)C1CCCCC1	0.0	11.7	5.1	-1.8	3.2	-0.5	.	.
CCCCNC(=O)C(NC(=O)c1ccc(=O)[nH]c1)C(=O)c1ccccc1 (centres undefined)	-4.0	7.7	.	.	.	.	.	.
COc1ccc(C(=O)NCc2ccco2)cc1S(=O)(=O)NC1CC1	18.2	-8.8	-4.2	9.0	6.4	-4.6	.	.
CCOc1ccc(C(=O)Nc2cccc(-c3cc4ccccc4oc3=O)c2)cc1[N+](=O)[O-]	42.4*	25.9*	-5.2	-39.1	-20.4	-35.4	36.8*	46.4*
CC1(OC(=O)C2CCCC2)C(=O)C=C2C=C3CCCCN3C=C2C1=O (centres undefined)	.	.	22.9	4.9	4.9	9.0	.	.
